Data reported in ChEMBL document CHEMBL1124567, “2,4-Diamino-5-benzylpyrimidines and analogues as antibacterial agents. 11. Quinolylmethyl analogues with basic substituents conveying specificity” (J Med Chem, 1989).
≈ marks a conversion by molar mass, not a printed value.

Legend:
[1] = Dissociation constant of compound at 25 degree C; format: physicochemical
Enterococcus faecalis = experiment: Comparative in vitro antibacterial activity of compound with trimethoprim against Streptococcus faecalis CN478; format: functional
Method in brief: (§1)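 Activity is expressed relative to trimethoprim as the reference, with values above 1 meaning lower activity than the reference. Dilutions were threefold (1:3), and a difference of ± one dilution was not treated as significant.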

[2] = Comparative in vitro antibacterial activity of compound with trimethoprim against Salmonella typhi CN512; format: functional, salmonella typhosa
Method in brief: (§2)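 In vitro activity given as a ratio to trimethoprim, which is tested alongside; values above 1 mean lower activity than trimethoprim. Compounds were tested in serial 1:3 dilutions, and a difference of ±one dilution is treated as not significant.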

Staphylococcus aureus = experiment: Comparative in vitro antibacterial activity of compound with trimethoprim against Staphylococcus aureus CN491; format: functional; method in brief: as §1
Streptococcus pyogenes = experiment: Comparative in vitro antibacterial activity of compound with trimethoprim against Streptococcus pyogenes CN10; format: functional; method in brief: as §1
[3] = system: Bordetella bronchiseptica; experiment: Comparative in vitro antibacterial activity of compound with trimethoprim against Bordetella bronchiseptica CN385; format: functional; method in brief: as §1
Proteus mirabilis = experiment: Comparative in vitro antibacterial activity of compound with trimethoprim against Proteus mirabilis S2409; format: functional; method in brief: as §1
Klebsiella pneumoniae = experiment: Comparative in vitro antibacterial activity of compound with trimethoprim against Klebsiella pneumoniae CN3632; format: functional; method in brief: as §1
Streptococcus agalactiae = experiment: Comparative in vitro antibacterial activity of compound with trimethoprim against Streptococcus agalactiae CN1143; format: functional; method in brief: as §1
Shigella flexneri = experiment: Comparative in vitro antibacterial activity of compound with trimethoprim against Shigella flexneri CN6007; format: functional; method in brief: as §1
Escherichia coli = experiment: Comparative in vitro antibacterial activity of compound with trimethoprim against Escherichia coli CN314; format: functional; method in brief: as §1
Proteus vulgaris = experiment: Comparative in vitro antibacterial activity of compound with trimethoprim against Proteus vulgaris CN329; format: functional; method in brief: as §1
Klebsiella aerogenes = experiment: Comparative in vitro antibacterial activity of compound with trimethoprim against Enterobacter aerogenes 2200/86; format: functional; method in brief: as §1
[4] = system: Mycolicibacterium smegmatis; experiment: Comparative in vitro antibacterial activity of compound with trimethoprim against Mycobacterium smegmatis S 3254; format: functional; method in brief: as §1
Vibrio cholerae = experiment: Comparative in vitro antibacterial activity of compound with trimethoprim against Vibrio cholerae ATCC 14035; format: functional; method in brief: as §2
Serratia marcescens = experiment: Comparative in vitro antibacterial activity of compound with trimethoprim against Serratia marcescens CN2398; format: functional; method in brief: as §1
Salmonella typhimurium = experiment: Comparative in vitro antibacterial activity of compound with trimethoprim against Salmonella Typhimurium S 8587; format: functional, Salmonella enterica subsp. enterica serovar Typhimurium; details: Salmonella enterica; method in brief: as §1
Pasteurella multocida = experiment: Comparative in vitro antibacterial activity of compound with trimethoprim against Pasteurella multocida ATCC 6587; format: functional; method in brief: as §1
Citrobacter freundii = experiment: Comparative in vitro antibacterial activity of compound with trimethoprim against Citrobacter freundii 2200/77; format: functional; method in brief: as §1
Dihydrofolate reductase = molecular target: T1, Dihydrofolate reductase (Rattus norvegicus, UniProt Q920D2); experiment: Inhibitory activity against Dihydrofolate reductase in rat liver; format: tissue-based; details: read-out: I50
T1 sequence (Q920D2 whole entry): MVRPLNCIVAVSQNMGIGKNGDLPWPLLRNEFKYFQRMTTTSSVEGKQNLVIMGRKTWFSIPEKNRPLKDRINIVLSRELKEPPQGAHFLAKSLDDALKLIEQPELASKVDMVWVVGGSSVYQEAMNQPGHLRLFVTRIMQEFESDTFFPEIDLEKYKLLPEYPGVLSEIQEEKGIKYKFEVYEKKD

[5] = Dissociation constent of compound at 20 degree C; format: ADME

Structure (SMILES)	pKa [1]	MIC (Enterococcus faecalis) [µg/mL]	MIC [2] [µg/mL]	MIC (Staphylococcus aureus) [µg/mL]	MIC (Streptococcus pyogenes) [µg/mL]	MIC [3] [µg/mL]	MIC (Proteus mirabilis) [µg/mL]	MIC (Klebsiella pneumoniae) [µg/mL]	MIC (Streptococcus agalactiae) [µg/mL]	MIC (Shigella flexneri) [µg/mL]	MIC (Escherichia coli) [µg/mL]	MIC (Proteus vulgaris) [µg/mL]	MIC (Klebsiella aerogenes) [µg/mL]	MIC [4] [µg/mL]	MIC (Vibrio cholerae) [µg/mL]	MIC (Serratia marcescens) [µg/mL]	MIC (Salmonella typhimurium) [µg/mL]	MIC (Pasteurella multocida) [µg/mL]	MIC (Citrobacter freundii) [µg/mL]	IC50 (Dihydrofolate reductase) [µM]	also measured
COc1ccc2ccccc2n1	3.16	–	–	–	–	–	–	–	–	–	–	–	–	–	–	–	–	–	–	–	–
Cc1cc(N(C)C)nc2ccc(Cc3cnc(N)nc3N)cc12	–	3 (≈ 9.73 µM)	10 (≈ 32.4 µM)	3 (≈ 9.73 µM)	10 (≈ 32.4 µM)	10 (≈ 32.4 µM)	3 (≈ 9.73 µM)	10 (≈ 32.4 µM)	10 (≈ 32.4 µM)	10 (≈ 32.4 µM)	3 (≈ 9.73 µM)	3 (≈ 9.73 µM)	3 (≈ 9.73 µM)	1 (≈ 3.24 µM)	1 (≈ 3.24 µM)	3 (≈ 9.73 µM)	10 (≈ 32.4 µM)	1 (≈ 3.24 µM)	10 (≈ 32.4 µM)	–	–
COc1cc(C)c2ccc(Cc3cnc(N)nc3N)cc2n1	–	3 (≈ 10.2 µM)	1000 (≈ 3390 µM)	10 (≈ 33.9 µM)	3 (≈ 10.2 µM)	> 100	30 (≈ 102 µM)	100 (≈ 339 µM)	3 (≈ 10.2 µM)	300 (≈ 1020 µM)	300 (≈ 1020 µM)	30 (≈ 102 µM)	300 (≈ 1020 µM)	3 (≈ 10.2 µM)	3 (≈ 10.2 µM)	> 100	100 (≈ 339 µM)	10 (≈ 33.9 µM)	100 (≈ 339 µM)	4.5	–
CCCCCc1cc(OC)c2cc(Cc3cnc(N)nc3N)cc(OC)c2n1	–	1 (≈ 2.62 µM)	30 (≈ 78.6 µM)	0.3 (≈ 0.786 µM)	3 (≈ 7.86 µM)	10 (≈ 26.2 µM)	30 (≈ 78.6 µM)	30 (≈ 78.6 µM)	0.3 (≈ 0.786 µM)	30 (≈ 78.6 µM)	10 (≈ 26.2 µM)	100 (≈ 262 µM)	10 (≈ 26.2 µM)	10 (≈ 26.2 µM)	3 (≈ 7.86 µM)	30 (≈ 78.6 µM)	30 (≈ 78.6 µM)	10 (≈ 26.2 µM)	10 (≈ 26.2 µM)	–	–
COc1cccc2cccnc12	4.99	–	–	–	–	–	–	–	–	–	–	–	–	–	–	–	–	–	–	–	–
Cc1cc(N2CCOCC2)nc2c(C)cc(Br)cc12	6.37	–	–	–	–	–	–	–	–	–	–	–	–	–	–	–	–	–	–	–	–
COc1cc(C)nc2c(OC)cc(Br)cc12	6.39	–	–	–	–	–	–	–	–	–	–	–	–	–	–	–	–	–	–	–	–
Cc1cc(N2CCOCC2)nc2c(C)cc(Cc3cnc(N)nc3N)cc12	–	0.3 (≈ 0.823 µM)	30 (≈ 82.3 µM)	0.3 (≈ 0.823 µM)	1 (≈ 2.74 µM)	3 (≈ 8.23 µM)	30 (≈ 82.3 µM)	10 (≈ 27.4 µM)	0.3 (≈ 0.823 µM)	30 (≈ 82.3 µM)	30 (≈ 82.3 µM)	100 (≈ 274 µM)	30 (≈ 82.3 µM)	3 (≈ 8.23 µM)	3 (≈ 8.23 µM)	100 (≈ 274 µM)	30 (≈ 82.3 µM)	10 (≈ 27.4 µM)	10 (≈ 27.4 µM)	410	–
Cc1cc(N2CCOCC2)nc2cc(Cc3cnc(N)nc3N)ccc12	–	3 (≈ 8.56 µM)	10000 (≈ 28500 µM)	3 (≈ 8.56 µM)	10 (≈ 28.5 µM)	> 100	> 30	300 (≈ 856 µM)	30 (≈ 85.6 µM)	1000 (≈ 2850 µM)	300 (≈ 856 µM)	> 100	300 (≈ 856 µM)	3 (≈ 8.56 µM)	10 (≈ 28.5 µM)	> 10	1000 (≈ 2850 µM)	300 (≈ 856 µM)	100 (≈ 285 µM)	16	–
COc1cc(C)nc2c(OC)cc(Cc3cnc(N)nc3N)cc12	–	1 (≈ 3.07 µM)	10 (≈ 30.7 µM)	0.3 (≈ 0.922 µM)	0.3 (≈ 0.922 µM)	10 (≈ 30.7 µM)	10 (≈ 30.7 µM)	10 (≈ 30.7 µM)	1 (≈ 3.07 µM)	3 (≈ 9.22 µM)	3 (≈ 9.22 µM)	3 (≈ 9.22 µM)	10 (≈ 30.7 µM)	3 (≈ 9.22 µM)	1 (≈ 3.07 µM)	3 (≈ 9.22 µM)	3 (≈ 9.22 µM)	3 (≈ 9.22 µM)	3 (≈ 9.22 µM)	49	–
Cc1cc(N(C)C)nc2c(C)cc(Cc3cnc(N)nc3N)cc12	–	1 (≈ 3.1 µM)	3 (≈ 9.3 µM)	1 (≈ 3.1 µM)	3 (≈ 9.3 µM)	30 (≈ 93 µM)	10 (≈ 31 µM)	3 (≈ 9.3 µM)	1 (≈ 3.1 µM)	10 (≈ 31 µM)	10 (≈ 31 µM)	10 (≈ 31 µM)	10 (≈ 31 µM)	3 (≈ 9.3 µM)	1 (≈ 3.1 µM)	10 (≈ 31 µM)	10 (≈ 31 µM)	3 (≈ 9.3 µM)	10 (≈ 31 µM)	280	–
COc1cc(Br)cc2c(N(C)C)cc(C)nc12	8.18	–	–	–	–	–	–	–	–	–	–	–	–	–	–	–	–	–	–	–	–
COc1cc(Cc2cnc(N)nc2N)cc2c(N(C)C)cc(C)nc12	–	100 (≈ 295 µM)	100 (≈ 295 µM)	30 (≈ 88.6 µM)	10 (≈ 29.5 µM)	30 (≈ 88.6 µM)	> 30	> 300	30 (≈ 88.6 µM)	30 (≈ 88.6 µM)	> 10	> 100	300 (≈ 886 µM)	100 (≈ 295 µM)	10 (≈ 29.5 µM)	> 300	100 (≈ 295 µM)	100 (≈ 295 µM)	> 300	70	–
Cc1cc(N(C)C)nc2ccc(Br)cc12	7.34	–	–	–	–	–	–	–	–	–	–	–	–	–	–	–	–	–	–	–	–
Brc1ccc2ncccc2c1	–	–	–	–	–	–	–	–	–	–	–	–	–	–	–	–	–	–	–	–	pKa [5]: 3.91
COc1cc(C)c2cc(Cc3cnc(N)nc3N)cc(C)c2n1	–	1 (≈ 3.23 µM)	10 (≈ 32.3 µM)	1 (≈ 3.23 µM)	3 (≈ 9.7 µM)	100 (≈ 323 µM)	10 (≈ 32.3 µM)	10 (≈ 32.3 µM)	1 (≈ 3.23 µM)	30 (≈ 97 µM)	10 (≈ 32.3 µM)	30 (≈ 97 µM)	30 (≈ 97 µM)	3 (≈ 9.7 µM)	3 (≈ 9.7 µM)	10 (≈ 32.3 µM)	30 (≈ 97 µM)	10 (≈ 32.3 µM)	30 (≈ 97 µM)	62	–
COc1cc(C)c2cc(Br)cc(C)c2n1	2.96	–	–	–	–	–	–	–	–	–	–	–	–	–	–	–	–	–	–	–	–
Nc1ccnc2ccccc12 [QUINOLIN-4-AMINE]	–	–	–	–	–	–	–	–	–	–	–	–	–	–	–	–	–	–	–	–	pKa [5]: 9.13
